Common to all, as to format: functional, Mus musculus
The nature of test [1]: In vitro for cytostatic activity against Cloudman melanoma S91 cells at 1.0 uM concentration. The method, boiled down: (§1)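 Cloudman melanoma S91 cells (doubling time 36 h), 0.1×10^6 per flask, pre-grown 72 h at 37 °C in Ham's F10 with 15% horse serum, 2.5% fetal bovine serum, 8 mM glutamine, penicillin and streptomycin. Medium then replaced with compound at final 0.1, 0.5 or 1.0 μM, with 0.1% DMSO in test and control. After 72 h more, cells trypsinized and counted. Triplicate cultures; cell number given as % of control.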

Test [2] can be described thus: Compound was tested in vitro for cytostatic activity against Cloudman melanoma S91 cells at 0.1 uM concentration. The method in brief: as §1
The nature of test [3]: Compound was tested in vitro for cytostatic activity against Cloudman melanoma S91 cells at 0.5 uM concentration. The method, boiled down: as §1

On to `COc1ccc2nc3cc(Cl)ccc3c(NCCCNCCCN)c2c1.Cl`, for which the “Cell number (% of control)” value in test [1] was 28%.

Regarding `CCNCCCCCCNc1c2ccccc2nc2ccccc12.Cl.Cl`, the “Cell number (% of control)” value turned out to be 7% in test [1] and 102% in test [2].

Turning to `COc1ccc2nc3cc(Cl)ccc3c(NCCCCCCN)c2c1.Cl.Cl.Cl`, the “Cell number (% of control)” value in test [1] and in test [2] was 105% each time.

As to `Cl.Cl.NCCCCCCNc1c2ccccc2nc2ccccc12`, the “Cell number (% of control)” value in test [1] is given as 95%.

For the compound `Cl.Cl.c1ccc2c(NCCN3CCNCC3)c3ccccc3nc2c1`, in test [1], the “Cell number (% of control)” value was determined as 30%.

As for `COc1ccc2nc3cc(Cl)ccc3c(NCCCCCCCCNc3c4ccccc4nc4ccccc34)c2c1.Cl.Cl.Cl`, the “Cell number (% of control)” value in test [1] stood at 44%.

Turning to `Cl.c1ccc2c(NCCCNCCCNc3c4ccccc4nc4ccccc34)c3ccccc3nc2c1`, the “Cell number (% of control)” value amounted to 31% in test [1] and 103% in test [2].

Regarding `COc1ccc2nc3cc(Cl)ccc3c(NCCCN3CCN(CCCNc4c5ccc(Cl)cc5nc5ccc(OC)cc45)CC3)c2c1.Cl`, in test [1], the “Cell number (% of control)” value is given as 43%.

Take `COc1ccc2nc3cc(Cl)ccc3c(NCCCN3CCN(CCCN)CC3)c2c1.Cl`: the “Cell number (% of control)” value in test [1] was 78%.

As to `COc1ccc2nc3cc(Cl)ccc3c(NCCCCCCCCN)c2c1.Cl.Cl.Cl`, in test [1], the “Cell number (% of control)” value is 86%.

Regarding `COc1ccc2nc3cc(Cl)ccc3c(NCCCN3CCN(CCCNc4c5ccccc5nc5ccccc45)CC3)c2c1.Cl`, the “Cell number (% of control)” value in test [1] came out at 20%; in test [2] it was 50%.

With `COc1ccc2nc3cc(Cl)ccc3c(NCCCNCCCNc3c4ccc(Cl)cc4nc4ccc(OC)cc34)c2c1.Cl`, the “Cell number (% of control)” value in test [1] worked out at 0%; in test [2] it was 85%. Further, the Control in test [3] was found to be 16%.

In the case of `Cl.NCCCN1CCN(CCCNc2c3ccccc3nc3ccccc23)CC1`, the entries for the “Cell number (% of control)” value in test [1] and in test [2] were 3% and 39%, respectively.

For the compound `COc1ccc2nc3cc(Cl)ccc3c(NCCCCCCNc3c4ccc(Cl)cc4nc4ccc(OC)cc34)c2c1.Cl.Cl.Cl.Cl`, the “Cell number (% of control)” value in test [1] amounted to 83%.

Turning to `COc1ccc2nc3cc(Cl)ccc3c(NCCCCCCNc3c4ccccc4nc4ccccc34)c2c1.Cl.Cl.Cl`, the “Cell number (% of control)” value in test [1] is on record as 49%.

Take `COc1ccc2nc3cc(Cl)ccc3c(NCCCNCCCNc3c4ccccc4nc4ccccc34)c2c1.Cl`: the “Cell number (% of control)” value in test [1] is recorded as 3%; in test [2] it was 66%.

Turning to `Cl.Cl.c1ccc2c(NCCCCCCNc3c4ccccc4nc4ccccc34)c3ccccc3nc2c1`, the “Cell number (% of control)” value in test [1] came out at 39%.

In the case of `Cl.c1ccc2c(NCCCN3CCN(CCCNc4c5ccccc5nc5ccccc45)CC3)c3ccccc3nc2c1`, the “Cell number (% of control)” value in test [1] is reported as 2%; in test [2], 24%.

Source of the values: ChEMBL document CHEMBL1122502, “9-acridinyl and 2-methoxy-6-chloro-9-acridinyl derivatives of aliphatic di-, tri-, and tetraamines. Chemistry, cytostatic activity, and schistosomicidal activity” (1983).
